# T cruzi growth-1: inhibitors of T. cruzi proliferation. hit rate 5.9% among 77,000. T. cruzi beta-gal in NIH3T3, GalScreen luminescence, 90 h. inhibition, % at 8.34 µM;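 active means mean inhibition above about 93%, with at least 55% of replicates each passing it, limit read from the data, passing the limit was not always enough; inconclusive means only one of those two conditions holds; inactive means neither condition holds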
# KDM4C inh: blocks human GASC-1 (KDM4C) demethylase activity | Q9H3R0 | GST-KDM4C 2-372, H3K9me3 peptide, LANCE TR-FRET | inhibition, % at 12.5 µM | hit rate 0.15% among 96,000;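 active means mean replicate inhibition above about 25%, with at least 55% of replicates also reaching it, limit read from the data, passing the limit was not always enough; inconclusive means only one of those two conditions met; inactive means neither condition met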
#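 Material: N-terminal GST-fused human GASC-1 (KDM4C) fragment, residues 2-372. Input: 10 nM enzyme. Incubation: enzyme reaction 30 min, then detection 60 min, both room temperature. Doses: one test concentration per compound. Read-out basis: inhibition from TR-FRET ratio decrease. Detection: LANCE TR-FRET, excitation 340 nm, emissions 618 and 671 nm.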
# IDH1 mut inh: inhibitors of human IDH1 R132H | O75874 | inhibition, % at 10 µM | AID 624101 | IDH1 R132H reductase, diaphorase/resazurin fluorescence, 60 min | hit rate 0.18% among 70,000; in the data active means inhibition above about 34%; inconclusive means no clear call, values can overlap the other calls; inactive means below about 11%;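 further: 0% = DMSO and 100% = no enzyme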
# Target sequence (O75874 whole entry R132H): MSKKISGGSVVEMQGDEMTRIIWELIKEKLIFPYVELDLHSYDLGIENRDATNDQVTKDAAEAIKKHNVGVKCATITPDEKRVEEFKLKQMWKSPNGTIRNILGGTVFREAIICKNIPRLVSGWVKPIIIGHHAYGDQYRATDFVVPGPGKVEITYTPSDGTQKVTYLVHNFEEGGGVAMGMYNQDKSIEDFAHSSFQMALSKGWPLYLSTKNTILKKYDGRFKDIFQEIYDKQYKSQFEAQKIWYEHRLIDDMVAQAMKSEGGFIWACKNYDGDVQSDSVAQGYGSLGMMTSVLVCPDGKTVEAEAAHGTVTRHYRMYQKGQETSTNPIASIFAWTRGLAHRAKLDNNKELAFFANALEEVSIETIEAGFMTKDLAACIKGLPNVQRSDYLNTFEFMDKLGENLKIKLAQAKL
# T cruzi growth-2: Trypanosoma cruzi proliferation inhibition | shares compounds with T cruzi growth-1 | T. cruzi beta-gal in NIH3T3, GalScreen luminescence, 90 h | inhibition, % at 8.35 µM | hit rate 72% among 5,600 | AID 651739;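 active means mean replicate inhibition above about 95% and at least 55% of replicates individually reaching it, limit read from the data; inconclusive means only one of the two criteria is met; inactive means neither criterion is met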
# T cruzi growth-3: Trypanosoma cruzi proliferation inhibition; shares compounds with T cruzi growth-1; AID 651740; T. cruzi beta-gal in NIH3T3, GalScreen luminescence, 90 h; hit rate 21% among 5,600; inhibition, % at 2.09 µM;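 active means mean inhibition above about 95%, with at least 55% of replicates also reaching it, limit read from the data; inconclusive means meets just one of the two conditions; inactive means meets neither condition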;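 further: plate controls were neutral control median for no effect and positive control median for full effect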
# NIH3T3 tox: kills mouse NIH/3T3 fibroblasts; cytotoxicity (signal decrease), % at 8.35 µM; AID 651742; NIH/3T3 viability, CellTiter-Glo ATP luminescence, 90 h; hit rate 14% among 5,600; shares compounds with T cruzi growth-1;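 active means mean signal decrease across replicates above about 35% based on untreated-well scatter, with enough replicates individually passing, limit read from the data; inconclusive means no rule stated though some were filed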;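 further: 0% = median of neutral control wells and 100% = median of positive control wells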
# 3T3 cytotox 2: NIH/3T3 (mouse) viability loss. shares compounds with T cruzi growth-1. hit rate 56% among 5,600. inhibition, % at 24.9 µM. NIH/3T3 viability, CellTiter-Glo ATP luminescence, 90 h;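 active means mean loss of cell viability signal at or above a set limit, and enough replicates individually reaching it; inconclusive means meets only the mean limit or only the replicate share; inactive means meets neither condition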;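 further: 0% = median of neutral control wells and 100% = median of positive control wells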
# * marks the source's active call; other numbers are inactive results; ? = inconclusive; · = not tested or not shown. This excerpt belongs to a sample that is enriched for hits.
SMILES,T cruzi growth-1,KDM4C inh,IDH1 mut inh,T cruzi growth-2,T cruzi growth-3,NIH3T3 tox,3T3 cytotox 2
Cc1ccc(S(=O)(=O)Nc2ccc3c(c2)C(=O)N(C)[C@@H]2CC[C@H](CC(=O)O)O[C@H]2CO3)cc1,-2,6,·,·,·,·,·
C[C@@H]1CCCCO[C@@H](CN(C)C(=O)c2ccccc2)[C@H](C)CN([C@H](C)CO)C(=O)c2cc(NC(=O)Cc3ccccc3)ccc2O1,54,0,·,·,·,·,·
Cc1cccc(S(=O)(=O)N2CCCCN3[C@H](CO)[C@@H](c4ccc(C#CC(C)C)cc4)[C@H]3C2)c1,?,0,·,102*,?,27,103*
C[C@@H]1CN([C@H](C)CO)C(=O)c2cc(NC(=O)CCCCCC(=O)Nc3ccccc3N)ccc2O[C@@H]1CN(C)S(=O)(=O)c1cn(C)cn1,·,0,0,·,·,·,·
CCCC#Cc1ccc2c(c1)O[C@@H](CN(C)C(=O)C1CCC1)[C@@H](C)CN([C@H](C)CO)S2(=O)=O,104*,-2,·,110*,57,2,34*
CN(C)C(=O)[C@@H]1[C@@H](CO)[C@@H]2Cn3c(ccc(C4=CCCC4)c3=O)[C@@H]2N1Cc1ccccn1,33,3,·,·,·,·,·
C[C@@H]1CCCCO[C@@H](CN(C)S(=O)(=O)c2cccs2)[C@H](C)CN([C@@H](C)CO)C(=O)c2cc(NS(=O)(=O)c3ccc(Cl)cc3)ccc2O1,96*,0,0,98*,66,0,14
C[C@@H]1CCCCO[C@@H](CN(C)CC2CCCCC2)[C@@H](C)CN([C@H](C)CO)C(=O)c2cc(NC(=O)Nc3ccc(F)cc3)ccc2O1,117*,11,·,100*,109*,29,103*
O=C(C[C@@H]1C[C@@H]2c3cc(NC(=O)Cc4ccncc4)ccc3O[C@@H]2[C@H](CO)O1)NCc1ccc(-c2ccccc2)cc1,·,-1,0,·,·,·,·
O=S(=O)(c1ccc(F)cc1)N1CCCCN2[C@H](C1)[C@@H](c1ccc(-c3ccccc3)cc1)[C@@H]2CO,103*,1,·,108*,74,13,62*
O=C(C[C@@H]1C[C@@H]2c3cc(NC(=O)CC4CC4)ccc3O[C@@H]2[C@H](CO)O1)NCCN1CCCCC1,-123,2,0,·,·,·,·
O=C(Cc1cccnc1)N[C@H]1CC[C@@H](CCn2cc(-c3ccccc3F)nn2)O[C@@H]1CO,-39,2,0,·,·,·,·
O=C(C1CCCC1)N1CCCCN2[C@H](CO)[C@H](c3ccc(C#CC4(O)CCCC4)cc3)[C@H]2C1,104*,·,·,109*,89,13,30*
O=C(Nc1cccc(F)c1)N1CCCCN2[C@H](CO)[C@@H](c3ccc(C#CC4CC4)cc3)[C@H]2C1,112*,-2,·,107*,80,26,104*
CCCN(CCC)Cc1c(C(=O)O)nnn1-c1nonc1N,·,·,-1,·,·,·,·
C[C@H](CO)N1C[C@H](C)[C@@H](CN(C)CC2CCCCC2)Oc2ccc(NS(=O)(=O)c3ccc(Cl)cc3)cc2CC1=O,94,0,0,·,·,·,·
C[C@@H]1CN([C@@H](C)CO)S(=O)(=O)c2ccc(C#Cc3ccccc3)cc2O[C@H]1CN(C)S(=O)(=O)c1cn(C)cn1,72,3,0,·,·,·,·
C[C@@H]1CN([C@@H](C)CO)C(=O)c2cc(NC(=O)C3CCCCC3)ccc2O[C@@H](C)CCCCO[C@H]1CN(C)Cc1ccc(C(=O)O)cc1,6,0,5,·,·,·,·
O=C(Cn1cnc2scc(-c3ccc4ccccc4c3)c2c1=O)Nc1cccc(Cl)c1Cl,·,·,0,·,·,·,·
CCCC#Cc1ccc([C@@H]2[C@@H](CO)N3C(=O)CN(C(=O)CN4CCOCC4)C[C@H]23)cc1,·,0,·,·,·,·,·
CCCNC(=O)N(C)C[C@H]1Oc2cc(C#CCN(C)C)ccc2S(=O)(=O)N([C@@H](C)CO)C[C@@H]1C,?,4,-1,88,36,-24,-20
C[C@@H]1CN([C@H](C)CO)C(=O)c2cccc(NC(=O)Nc3ccc(F)cc3)c2O[C@H]1CN(C)CC1CCCCC1,58,-1,·,·,·,·,·
CO[C@@H]1CN(C)C(=O)c2cc(NC(=O)c3ccc(F)cc3)ccc2OC[C@@H](C)N(C(=O)CN(C)C)C[C@@H]1C,-43,2,0,·,·,·,·

# Assay outcomes: PubChem, Broad Institute
